Assay results from different studies.
Target: Mitogen-activated protein kinase kinase kinase 15 (MAP3K15, Homo sapiens, UniProt Q6ZN16)
Residues used in one study (Q6ZN16 1-1313): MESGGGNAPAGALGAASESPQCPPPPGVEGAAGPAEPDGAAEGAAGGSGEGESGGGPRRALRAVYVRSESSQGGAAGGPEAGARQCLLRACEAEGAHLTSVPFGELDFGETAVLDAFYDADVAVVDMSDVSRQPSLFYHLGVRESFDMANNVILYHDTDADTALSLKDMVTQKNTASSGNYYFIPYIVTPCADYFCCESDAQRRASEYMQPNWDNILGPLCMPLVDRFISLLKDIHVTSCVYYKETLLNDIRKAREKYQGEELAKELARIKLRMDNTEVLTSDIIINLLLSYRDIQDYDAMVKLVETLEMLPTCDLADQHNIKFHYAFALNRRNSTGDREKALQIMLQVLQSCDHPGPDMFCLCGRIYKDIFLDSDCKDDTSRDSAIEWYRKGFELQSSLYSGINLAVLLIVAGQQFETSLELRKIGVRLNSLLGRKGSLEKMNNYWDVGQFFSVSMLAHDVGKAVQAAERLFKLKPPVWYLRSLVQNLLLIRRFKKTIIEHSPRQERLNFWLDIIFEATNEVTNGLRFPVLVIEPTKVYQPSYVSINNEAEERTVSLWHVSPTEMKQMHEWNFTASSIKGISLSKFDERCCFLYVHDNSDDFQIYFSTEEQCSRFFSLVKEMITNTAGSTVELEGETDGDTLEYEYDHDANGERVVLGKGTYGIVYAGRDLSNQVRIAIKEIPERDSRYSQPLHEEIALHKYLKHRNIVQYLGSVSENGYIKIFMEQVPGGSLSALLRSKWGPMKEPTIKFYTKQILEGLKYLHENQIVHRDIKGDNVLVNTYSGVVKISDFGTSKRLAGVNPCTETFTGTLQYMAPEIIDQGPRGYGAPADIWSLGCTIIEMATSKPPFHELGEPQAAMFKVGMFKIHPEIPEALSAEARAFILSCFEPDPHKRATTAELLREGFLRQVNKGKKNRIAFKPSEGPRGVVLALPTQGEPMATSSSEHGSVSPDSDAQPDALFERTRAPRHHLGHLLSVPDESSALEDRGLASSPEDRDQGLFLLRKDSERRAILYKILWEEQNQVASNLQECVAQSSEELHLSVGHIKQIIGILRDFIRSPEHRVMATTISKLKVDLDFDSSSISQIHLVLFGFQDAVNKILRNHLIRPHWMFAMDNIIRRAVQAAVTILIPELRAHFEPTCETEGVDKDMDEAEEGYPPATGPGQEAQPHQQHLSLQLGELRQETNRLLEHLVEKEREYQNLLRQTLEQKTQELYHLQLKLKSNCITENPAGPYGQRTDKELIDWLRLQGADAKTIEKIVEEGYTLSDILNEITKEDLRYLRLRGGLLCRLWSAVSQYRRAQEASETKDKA

SMILES	observed	method	tested at	remaining binding [%]
O=C(O)c1cc(-c2ccc(C3CCNCC3)cc2)c2ccc(-c3ccc(C(F)(F)F)cc3)cc2c1	cell-free assay	competition with immobilised ligand	1 µM	99
CNC(=O)[C@@H]1CC[C@@H](n2c(-c3ccc4cnccc4c3)nc3ccc(C(=O)NCc4cccc(C(N)=O)c4)cc32)C1	binding	competition with immobilised ligand	1 µM	99
COc1ccnn2ncc(-c3ccnc(N(C)C)n3)c12	binding	–	1 µM	100
COc1cnc(Nc2cccc(S(N)(=O)=O)c2)nc1N1CCN(c2ccccc2)C(=O)C1	binding	competition with immobilised ligand	1 µM	69
O=c1nc(-c2ccccn2)sc2ccccc12	binding	competition with immobilised ligand	1 µM	100
CN(c1nccc(-c2cnn3ncccc23)n1)C1CC1	binding	–	1 µM	100
CCCOc1ccc([C@@H]2[C@@H](C(=O)O)[C@H](c3ccc4c(c3)OCO4)CN2CC(=O)Nc2c(CC)cccc2CC)cc1	cell-free assay	competition with immobilised ligand	1 µM	99
Cc1cnn2ncc(-c3ccnc(N(C)C)n3)c2c1	binding	–	1 µM	100
Cn1nc(C(F)(F)F)cc1-c1cnc(N2CCc3cc(S(=O)(=O)Nc4c(F)cc(Cl)cc4F)cc(N4CCCC4=O)c32)nc1	cell-free assay	competition with immobilised ligand	1 µM	81
N[C@H]1CCN(c2nccc(-c3cnn4ncccc34)n2)C1	binding	–	1 µM	83
O=C(c1ccc(Nc2ncc(Cl)c(-c3cc4ccccc4s3)n2)cc1)N1CCC(N2CCCC2)CC1	binding	competition with immobilised ligand	1 µM	55
COc1ncc2cc3ccccc3nc2c1C#N	cell-free assay	competition with immobilised ligand	5 µM	95
O=C(NCCCN1CCOCC1)c1ccc(Nc2ncc(Cl)c(-c3ccc(Cl)s3)n2)cc1	binding	competition with immobilised ligand	1 µM	68
CC1=C(C#N)C(c2ccc3c(c2)c(NC(=O)c2ccccc2C)nn3C)C(C#N)=C(C)N1	cell-free assay	competition with immobilised ligand	1 µM	96
O=C(NCC1CCOCC1)c1n[nH]cc1NC(=O)c1c(F)cccc1F	binding	competition with immobilised ligand	1 µM	72
C[C@@H]1CCN(c2nccc(-c3cnn4ncccc34)n2)C1	binding	–	1 µM	100
CN(C)C(=O)Cn1cc(-c2nc([C@@](C)(c3ccc(-c4cnc(N)nc4)cc3)C3CC3)no2)cn1	cell-free assay	competition with immobilised ligand	1 µM	99
O=C(c1ccc(Nc2nccc(-c3cc4ccccc4s3)n2)cc1)N1CCC(N2CCCC2)CC1	binding	competition with immobilised ligand	1 µM	96
CC1CCCN1c1nccc(-c2cnn3ncccc23)n1 (centres unmarked)	binding	–	1 µM	100
c1cncc(-c2cccc(Nc3nccc(NC4CCCCC4)n3)c2)c1	binding	competition with immobilised ligand	10 µM	77
